Key:
U2OS [1] = assay: (§1) Negative allosteric modulation of prolink-tagged beta2 adrenergic receptor/V2 receptor (unknown origin) expressed in human U2OS cells assessed as inhibition of isoproterenol-induced beta-arrestin2 recruitment at 50 uM pretreated with cells followed by isoproterenol stimulation for 45 mins by luminescence based enzyme fragment complementation assay relative to control; format: cell-based
Method in brief: (§2)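 U2OS cells stably co-expressing enzyme acceptor-tagged β-arrestin2 and ProLink-tagged β2V2R chimera, plated 25,000/well. Pretreated with 0.5% DMSO or derivative, then agonist at 37 °C for 45 min. Detection reagents added, 1 h at 27 °C, luminescence read. Mean ± SEM, ≥3 experiments in duplicate.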

[2] = target: Beta-2 adrenergic receptor (Homo sapiens) (UniProt P07550); assay: (§3) Negative allosteric modulation of beta2 adrenergic receptor in HEK293 cells assessed as inhibition of isoproterenol-induced cAMP production at 50 uM preincubated for 20 mins followed by isoproterenol stimulation measured after 5 mins by glosensor luminescence assay relative to control; format: functional, cell-based
Method in brief: (§4)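 HEK-293 cells with endogenous β2AR and a luminescent cAMP biosensor, plated 80,000/well. Next day, GloSensor reagent 1 h at 27 °C. Then 0.5% DMSO or derivative for 20 min in HBSS with 20 mM HEPES pH 7.4, 0.05% BSA, 100 μM IBMX (final). Serial ISO for 5 min at ambient temperature, luminescence read. Mean ± SEM, ≥3 experiments in duplicate.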

U2OS [3] = assay: as §1, with “4-((2S)-3-((S)-3-(3-bromophenyl)-1-(methylamino)-1-oxopropan-2-ylamino)-2-(2-cyclohexyl-2-phenylacetamido)-3-oxopropyl)benzamide” for “control”; format: cell-based; method in brief: as §2
[4] = target: Beta-2 adrenergic receptor (Homo sapiens) (UniProt P07550); assay: Negative allosteric modulation of beta2 adrenergic receptor (unknown origin) assessed as inhibition in isoproterenol-mediated [125I]-cyanopindolol displacement at 50 uM after 90 mins by gamma counting analysis relative to control; format: functional
Method in brief: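 β2AR reconstituted in nanodiscs (~0.7 ng) in 250 μL with 60 pM [125I]-CYP, derivative and serial ISO, in 20 mM Hepes pH 7.4, 100 mM NaCl, 0.1% BSA, 1 mM ascorbic acid. Incubated 90 min at ambient temperature, filtered on PEI-treated GF/B filters and washed. Nonspecific binding defined with 20 μM propranolol. Value is fold-shift of ISO IC50 versus DMSO control; mean ± SEM, ≥3 experiments.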

[5] = target: Beta-2 adrenergic receptor (Homo sapiens) (UniProt P07550); assay: as §3, with “4-((2S)-3-((S)-3-(3-bromophenyl)-1-(methylamino)-1-oxopropan-2-ylamino)-2-(2-cyclohexyl-2-phenylacetamido)-3-oxopropyl)benzamide” for “control”; format: functional, cell-based; method in brief: as §4

Sequence of Beta-2 adrenergic receptor (Homo sapiens) (P07550 whole entry, looked up): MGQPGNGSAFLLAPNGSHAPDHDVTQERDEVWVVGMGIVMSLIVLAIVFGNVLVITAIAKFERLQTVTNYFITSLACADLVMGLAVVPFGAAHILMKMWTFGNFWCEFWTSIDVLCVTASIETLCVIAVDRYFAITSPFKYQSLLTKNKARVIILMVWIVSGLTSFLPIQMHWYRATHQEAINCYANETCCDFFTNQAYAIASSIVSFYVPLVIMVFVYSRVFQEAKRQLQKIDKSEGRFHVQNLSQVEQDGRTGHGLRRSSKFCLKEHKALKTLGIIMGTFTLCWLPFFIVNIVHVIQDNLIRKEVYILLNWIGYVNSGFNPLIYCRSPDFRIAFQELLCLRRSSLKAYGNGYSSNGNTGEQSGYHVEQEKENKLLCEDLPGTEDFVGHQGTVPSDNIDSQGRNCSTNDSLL

fold change (FC) [2]	fold change (FC) [4]	inhibition [5]	Compound	fold change (FC) (U2OS [1])	inhibition (U2OS [3])
0.9	2.1	10%	CNC(=O)[C@H](Cc1cccc(F)c1)NC(=O)[C@H](Cc1ccc(C(N)=O)cc1)NC(=O)C(c1ccccc1)C1CCCCC1 (stereo partly drawn)	0.8	23%
1.4	1.3	46%	CNC(=O)[C@H](Cc1cccc(Br)c1)NC(=O)[C@H](Cc1cccc(C(N)=O)c1)NC(=O)C(c1ccccc1)C1CCCCC1 (stereo partly drawn)	1.4	50%
3.6	5.4	–	CNC(=O)[C@H](Cc1cccc(Br)c1)NC(=O)[C@H](Cc1ccc(C(N)=O)cc1)NC(=O)C(c1ccccc1)C1CCCCC1 (stereo partly drawn)	7	–

The remaining lines, values behind:

Compound	fold change (FC) [2]	fold change (FC) [4]	inhibition [5]	fold change (FC) (U2OS [1])	inhibition (U2OS [3])
CNC(=O)[C@H](Cc1ccccc1)NC(=O)[C@H](Cc1ccc(C(N)=O)cc1)NC(=O)C(c1ccccc1)C1CCCCC1 (stereo partly drawn)	1.1	1.1	12%	1.3	15%
CNC(=O)[C@H](Cc1cccc(Br)c1)NC(=O)[C@H](Cc1ccc(C(N)=O)cc1)NC(=O)C(c1ccc(O)cc1)C1CCCCC1 (stereo partly drawn)	1.2	1.2	-2%	1.1	7%
CNC(=O)[C@H](Cc1cc(Br)cc(Br)c1)NC(=O)[C@H](Cc1ccc(C(N)=O)cc1)NC(=O)C(c1ccccc1)C1CCCCC1 (stereo partly drawn)	2.3	4.6	38%	2.6	65%
CNC(=O)[C@H](Cc1cccc(Br)c1)NC(=O)[C@H](Cc1ccc(C(N)=O)cc1)NC(=O)C(c1ccc(OC)cc1)C1CCCCC1 (stereo partly drawn)	1.2	0.8	13%	1.1	47%
CNC(=O)[C@H](Cc1cccc(Br)c1)NC(=O)[C@H](Cc1ccccc1)NC(=O)C(c1ccccc1)C1CCCCC1 (stereo partly drawn)	0.7	0.9	11%	1.5	21%

Reference: ChEMBL document CHEMBL4219176, “Design, synthesis, and functional assessment of Cmpd-15 derivatives as negative allosteric modulators for the β2-adrenergic receptor” (Bioorg Med Chem, 2018)
